Reference: ChEMBL document CHEMBL5335771, “Thioxanthenone-based derivatives as multitarget therapeutic leads for Alzheimer's disease” (Eur J Med Chem, 2023)
Calls of active or inactive are those of the source. No cut-off for these calls is given here.

What was measured:
[1] = Cytotoxicity against mouse brain Primary embryonic cortical cell assessed as cell death at 2.5 uM incubated for 2 hrs by propidium iodide dye based spectrofluorometric analysis relative to control; type: toxicity
Summary of the method: (§1)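 Primary cortical cultures from E16.5 mouse embryo brains, trypsinized, plated on poly-D-lysine, grown in Neurobasal with glutamine, glucose, 5% horse serum and B27; compounds added at 4 DIV. Propidium iodide 30 μM; baseline F1 read 1 h after PI; ex 530/em 645 nm. Fmax after digitonin permeabilization. % death = 100×(Fn−F1)/(Fmax−F1); mean of three independent experiments.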

[2] = Cytotoxicity against mouse brain Primary embryonic cortical cell assessed as cell death at 5 uM incubated for 24 hrs by propidium iodide dye based spectrofluorometric analysis relative to control; type: toxicity; summary of the method: as §1
[3] = Cytotoxicity against mouse brain Primary embryonic cortical cell assessed as cell death at 5 uM incubated for 48 hrs by propidium iodide dye based spectrofluorometric analysis relative to control; type: toxicity; summary of the method: as §1
[4] = Cytotoxicity against mouse brain Primary embryonic cortical cell assessed as cell death at 5 uM incubated for 72 hrs by propidium iodide dye based spectrofluorometric analysis relative to control; type: toxicity; summary of the method: as §1
[5] = Cytotoxicity against mouse brain Primary embryonic cortical cell assessed as cell death at 10 uM incubated for 2 hrs by propidium iodide dye based spectrofluorometric analysis relative to control; type: toxicity; summary of the method: as §1
[6] = Cytotoxicity against mouse brain Primary embryonic cortical cell assessed as cell death at 10 uM incubated for 24 hrs by propidium iodide dye based spectrofluorometric analysis relative to control; type: toxicity; summary of the method: as §1
[7] = Cytotoxicity against mouse brain Primary embryonic cortical cell assessed as cell death at 30 uM incubated for 2 hrs by propidium iodide dye based spectrofluorometric analysis relative to control; type: toxicity; summary of the method: as §1
[8] = Cytotoxicity against mouse brain Primary embryonic cortical cell assessed as cell death at 30 uM incubated for 24 hrs by propidium iodide dye based spectrofluorometric analysis relative to control; type: toxicity; summary of the method: as §1
[9] = Cytotoxicity against mouse brain Primary embryonic cortical cell assessed as cell death at 30 uM incubated for 48 hrs by propidium iodide dye based spectrofluorometric analysis relative to control; type: toxicity; summary of the method: as §1
SH-SY5Y [10] = assay: Neuroprotective activity against okadaic acid-induced cytotoxicity in human SH-SY5Y cells assessed as increase in cell viability at 0.1 to 10 uM incubated for 24 hrs by MTT assay; type: functional, cell-based; conditions: dose 0.1-10 µM
Summary of the method: (§2)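 SH-SY5Y cells grown in DMEM with 10% FBS and plated at 4.5×10^4 cells/well. Incubated 24 h at 37 °C, 5% CO2 with compound (0.1–50 μM) plus okadaic acid 100 nM. Viability by MTT, expressed as % of untreated cells; estradiol and PD38 as positive controls. Mean ± SD of three independent experiments; ANOVA with Dunnett's test.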

SH-SY5Y [11] = assay: Neuroprotective activity against okadaic acid-induced cytotoxicity in human SH-SY5Y cells assessed as increase in cell viability at 50 uM incubated for 24 hrs by MTT assay; type: functional, cell-based; summary of the method: as §2

COc1ccc2sc3c(C)ccc(NCCC4CCN(C)CC4)c3c(=O)c2c1
Activity [1]: 3.8%
Activity [2]: 91.3%
Activity [3]: 85.6%
Activity [4]: 85.7%
Activity [5]: 43.5%
Activity [6]: 88.5%
Activity [7]: 46.5%
Activity [8]: 86.1%
Activity [9]: 88.1%
Activity (SH-SY5Y [10]): Active
Activity (SH-SY5Y [11]): inactive
